Reference: ChEMBL document CHEMBL4177644, “Design, synthesis and biological activity of 3-pyrazine-2-yl-oxazolidin-2-ones as novel, potent and selective inhibitors of mutant isocitrate dehydrogenase 1” (Bioorg Med Chem, 2017)

What was measured:
HEK-293T [1] = test: Cytotoxicity against HEK293T cells harboring WT-IDH1 at 10 uM after 72 hrs by CellTiter-Glo assay; format: cell-based; settings: human
In short: (§1)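 HEK-293T cells stably carrying IDH1 wild-type (pMXs-IDH1wt-IRES-BsdR, blasticidin-selected), 10 000 cells per well in DMEM with 10% FCS, 37 °C, 5% CO2. Compound added at the stated concentration for 72 h. Viability read by CellTiter-Glo luminescence.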

HEK-293T [2] = test: Cytotoxicity against HEK293T cells harboring WT-IDH1 at 50 uM after 72 hrs by CellTiter-Glo assay; format: cell-based; settings: human; in short: as §1
[3] = test system: Isocitrate dehydrogenase [NADP] cytoplasmic (Homo sapiens), O75874 [R132C]; test: Inhibition of IDH1 R132C mutant (unknown origin) expressed in HEK293T cells assessed as reduction in D-2-HG levels at 50 uM after 72 hrs relative to control; values are per cent of control
Isocitrate dehydrogenase [NADP] cytoplasmic (Homo sapiens), O75874 [R132C], sequence (O75874 whole entry R132C): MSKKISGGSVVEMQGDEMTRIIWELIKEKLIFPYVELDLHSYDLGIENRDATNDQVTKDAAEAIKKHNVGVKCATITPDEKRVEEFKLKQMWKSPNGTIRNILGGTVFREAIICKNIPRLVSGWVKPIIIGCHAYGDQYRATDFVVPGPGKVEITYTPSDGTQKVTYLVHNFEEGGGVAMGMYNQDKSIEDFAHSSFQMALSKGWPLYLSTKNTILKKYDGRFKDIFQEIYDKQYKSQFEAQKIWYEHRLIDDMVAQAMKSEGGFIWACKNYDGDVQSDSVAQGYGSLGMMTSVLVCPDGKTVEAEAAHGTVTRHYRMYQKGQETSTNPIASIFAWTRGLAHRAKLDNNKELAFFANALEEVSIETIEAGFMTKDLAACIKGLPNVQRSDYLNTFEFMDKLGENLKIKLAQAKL

[4] = test system: Isocitrate dehydrogenase [NADP] cytoplasmic (Homo sapiens), O75874 [R132H]; test: Inhibition of IDH1 R132H mutant (unknown origin) expressed in HEK293T cells assessed as reduction in D-2-HG levels at 10 uM after 72 hrs relative to control; values are per cent of control
Isocitrate dehydrogenase [NADP] cytoplasmic (Homo sapiens), O75874 [R132H], sequence (O75874 whole entry R132H): as the sequence (O75874 whole entry R132C) above, with C132H counted along it

[5] = test system: Isocitrate dehydrogenase [NADP] cytoplasmic (Homo sapiens), O75874 [R132H]; test: Inhibition of IDH1 R132H mutant (unknown origin) expressed in HEK293T cells assessed as reduction in D-2-HG levels at 50 uM after 72 hrs relative to control; values are per cent of control
[6] = test system: Isocitrate dehydrogenase [NADP] cytoplasmic (Homo sapiens), O75874 [R132C]; test: Inhibition of IDH1 R132C mutant (unknown origin) expressed in HEK293T cells assessed as reduction in D-2-HG levels at 10 uM after 72 hrs relative to control; values are per cent of control
[7] = Permeability of compound at 25 ug/ml after 18 hrs by PAMPA-BBB assay; format: ADME; settings: read-out: Peff
In short: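 PAMPA-BBB with porcine polar brain lipid (20 mg/mL, 4 µL per filter). DMSO stock 5 mg/ml diluted in PBS to 25 ug/ml final, 300 uL in donor, 150 µL PBS in acceptor. Sandwich left 18 h at room temperature. Acceptor and reference concentrations read by UV plate reader, Pe calculated by formula. Mean ± SD of three independent experiments.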

[8] = Cytotoxicity against HEK293T cells harboring WT-IDH1 assessed as cell survival at 10 uM after 72 hrs by CellTiter-Glo assay relative to control; format: cell-based, HEK-293T; settings: human, read-out: Survival
In short: (§2)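 HEK293 cells stably expressing wild-type IDH1 (cDNA in pMXs-GW-IRES-BsdR, transfected with FuGene HD, selected with blasticidin S), grown in DMEM with 10% fetal calf serum and 1% penicillin/streptomycin at 37 °C, 5% CO2. Seeded at 10 000 cells/well in 96-well plates, treated with compound for 72 h; viability read by CellTiter-Glo luminescence.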

[9] = Cytotoxicity against HEK293T cells harboring WT-IDH1 assessed as cell survival at 50 uM after 72 hrs by CellTiter-Glo assay relative to control; format: cell-based, HEK-293T; settings: human, read-out: Survival; in short: as §2

SMILES	residual activity [3] [%]	residual activity [4] [%]	residual activity [5] [%]	residual activity [6] [%]	Activity (HEK-293T [1])	Activity (HEK-293T [2])	Papp at 18 h, 25 ug/ml [7] [×10⁻⁶ cm/s]	viability at 72 h, 10 µM [8] [%]	viability at 72 h, 50 µM [9] [%]
CC(C)[C@H]1COC(=O)N1c1cncc(N[C@@H](C)c2ccc(-c3ccc(C(F)(F)F)cc3)cc2)n1	27.4	28	30.7	39.9	Non-Toxic	Toxic	–	–	–
COc1cccc(-c2ccc([C@H](C)Nc3cncc(N4C(=O)OC[C@@H]4C(C)C)n3)cc2)c1	41.7	59.8	33.9	86	Non-Toxic	–	–	–	–
COc1ccc(-c2ccc([C@H](C)Nc3cncc(N4C(=O)OC[C@@H]4C(C)C)n3)cc2)cc1	51.7	47.7	31.9	51.3	Non-Toxic	–	–	–	–
Cc1ccc(-c2ccc([C@H](C)Nc3cncc(N4C(=O)OC[C@@H]4C(C)C)n3)cc2)cc1	54.8	70.5	38.7	74.9	Non-Toxic	–	–	–	–
Cc1noc(C)c1-c1ccc([C@H](C)Nc2cncc(N3C(=O)OC[C@@H]3C(C)C)n2)cc1	30.2	47.9	21.5	54.1	Non-Toxic	Toxic	–	–	–
CNCCCN1c2ccccc2CCc2ccccc21 [DESIPRAMINE]	–	–	–	–	–	–	8.82	–	–
COc1ccccc1-c1ccc([C@H](C)Nc2cncc(N3C(=O)OC[C@@H]3C(C)C)n2)cc1	28.2	31.9	24.6	40.6	Non-Toxic	–	6.65	89.8	74.5
CC(C)[C@H]1COC(=O)N1c1cncc(N[C@@H](C)c2ccc(-c3ccc(F)cc3)cc2)n1	51.3	34.3	33	39	Non-Toxic	Toxic	–	–	–

More lines, main results first:

residual activity [3] [%]	residual activity [4] [%]	residual activity [5] [%]	residual activity [6] [%]	SMILES	Activity (HEK-293T [1])	Activity (HEK-293T [2])	Papp at 18 h, 25 ug/ml [7] [×10⁻⁶ cm/s]	viability at 72 h, 10 µM [8] [%]	viability at 72 h, 50 µM [9] [%]
44.1	78.4	28	89.9	CC(C)[C@H]1COC(=O)N1c1cncc(N[C@@H](C)c2ccc(-c3ccccc3F)cc2)n1	Non-Toxic	–	–	–	–
108	50	38.8	50.4	CC(C)[C@H]1COC(=O)N1c1cncc(N[C@@H](C)c2ccc(-c3ccccc3)cc2)n1	Non-Toxic	–	–	–	–
29.1	39.2	28.3	44.6	Cc1ccccc1-c1ccc([C@H](C)Nc2cncc(N3C(=O)OC[C@@H]3C(C)C)n2)cc1	Non-Toxic	–	–	–	–
73.9	85.4	39.5	71.3	CC(C)[C@H]1COC(=O)N1c1cncc(N[C@@H](C)c2ccc(-c3ccc4ccccc4c3)cc2)n1	Non-Toxic	–	–	–	–
29.7	33.9	24.7	–	CC(C)[C@H]1COC(=O)N1c1ccnc(N[C@@H](C)c2ccc(-c3ccccn3)cc2)n1	Non-Toxic	–	–	–	–
50.6	97.2	34.7	116	CC(C)[C@H]1COC(=O)N1c1cncc(N[C@@H](C)c2ccc(-c3cccc(F)c3)cc2)n1	Non-Toxic	–	–	–	–
29.7	49.7	28.5	51.1	Cc1cccc(-c2ccc([C@H](C)Nc3cncc(N4C(=O)OC[C@@H]4C(C)C)n3)cc2)c1	Non-Toxic	–	–	–	–
